Legend:
[1] = Antiischemic activity against Na2S2O4-induced hypoxia/reoxygenation cell injury in neonatal rat primary cardiac myocytes assessed as increase in cell survival rate at 10^-6 mol/L by MTT assay; type: functional, Cardiac muscle cell
Method in brief: (§1)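 Neonatal rat primary cardiomyocytes, six wells per group. Hypoxia induced with 50 mmol/L Na2S2O4 in serum-free DMEM for 2 h, then reoxygenated 4 h in DMEM with 10% serum. Drug added in serum-free DMEM 1 h before reoxygenation, final 10^-6, 10^-5, 10^-4 mol/L. MTT (5 mg/mL) for 4 h, formazan dissolved in DMSO, A490. Survival = treated OD/normal control OD.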

[2] = Antiischemic activity against Na2S2O4-induced hypoxia/reoxygenation cell injury in neonatal rat primary cardiac myocytes assessed as increase in cell survival rate at 10^-5 mol/L by MTT assay; type: functional, Cardiac muscle cell; method in brief: as §1
[3] = Antiischemic activity against Na2S2O4-induced hypoxia/reoxygenation cell injury in neonatal rat primary cardiac myocytes assessed as increase in cell survival rate at 10^-4 mol/L by MTT assay; type: functional, Cardiac muscle cell; method in brief: as §1
[4] = Antiischemic activity against Na2S2O4-induced hypoxia/reoxygenation cell injury in neonatal rat primary cardiac myocytes assessed as cell viability at 10^-6 mol/L by MTT assay; type: functional; details: Cardiac muscle cell; method in brief: as §1
[5] = Antiischemic activity against Na2S2O4-induced hypoxia/reoxygenation cell injury in neonatal rat primary cardiac myocytes assessed as cell viability at 10^-5 mol/L by MTT assay; type: functional; details: Cardiac muscle cell; method in brief: as §1
[6] = Antiischemic activity against Na2S2O4-induced hypoxia/reoxygenation cell injury in neonatal rat primary cardiac myocytes assessed as cell viability at 10^-4 mol/L by MTT assay; type: functional; details: Cardiac muscle cell; method in brief: as §1

SMILES	Activity [1]	Activity [2]	Activity [3]	MTT OD at 1 µM [4]	MTT OD at 10 µM [5]	MTT OD at 100 µM [6]
COc1ccc(CN2CCN(CCOc3ccc(C(=O)NC(=N)N)cc3NC(=O)c3ccccc3[N+](=O)[O-])CC2)c(OC)c1OC	48.05%	51.45%	56.48%	0.353 absorbance	0.379 absorbance	0.434 absorbance
COc1ccc(CN2CCN(CCOc3ccc(C(=O)NC(=N)N)cc3NC(=O)c3sccc3C)CC2)c(OC)c1OC	53.22%	61.63%	72.41%	0.391 absorbance	0.454 absorbance	0.556 absorbance
COc1ccc(CN2CCN(CCOc3ccc(C(=O)NC(=N)N)cc3NC(=O)c3ccc(Cl)cc3Cl)CC2)c(OC)c1OC	49.27%	55.52%	58.33%	0.362 absorbance	0.409 absorbance	0.488 absorbance
COc1ccc(CN2CCN(Cc3ccc(C(=O)N=C(N)N)cc3[N+](=O)[O-])CC2)c(OC)c1OC	50.41%	59.78%	69.24%	0.37 absorbance	0.44 absorbance	0.532 absorbance
